{
  "source": "ChEMBL document CHEMBL1152736",
  "about": "“Synthesis and biological testing of thioalkane- and thioarene-spaced bis-beta-D-glucopyranosides” (Bioorg Med Chem, 2009)",
  "assay_type_in_all_cases": "functional, cell-based",
  "key": {"[1]": {"system": "U-937", "experiment": "Stimulation of growth of human U937 cells at 25 to 50 uM after 24 hrs"}, "[2]": {"system": "MOLT-3", "experiment": "Stimulation of growth of human MOLT3 cells at 25 to 50 uM after 24 hrs"}, "[3]": {"system": "U-937", "experiment": "Reduction in viability of human U937 at 75 uM after 24 hrs by MTS assay", "procedure,_shortened": "(§1)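 MTS colorimetric assay: 2 × 10⁴ cells in 100 µL RPMI-1640 with 5% FBS, 2 mM L-glutamine and penicillin–streptomycin, with compound or DMSO vehicle for 24 h. MTS reagent then added for 4 h and absorbance read at 490 nm. Mean and SD of three determinations. Comparison with vehicle by Student's t-test.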"}, "[4]": {"system": "MOLT-3", "experiment": "Reduction in viability of human MOLT3 cells at 75 uM after 24 hrs by MTS assay", "procedure,_shortened": "as §1"}, "[5]": {"system": "MOLT-3", "experiment": "Induction of apoptosis in human MOLT3 cells at 10 uM after 24 hrs by fluorescence microscopy", "procedure,_shortened": "(§2)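 Cells exposed 24 h to DMSO vehicle or test agent at 10–75 µM. Stained with acridine orange; apoptosis scored morphologically by fluorescence microscopy, over 600 cells analyzed. % apoptosis = apoptotic cells / total cells counted × 100. Mean and SD of three determinations. Comparison with vehicle by Student's t-test (MOLT3) or Tukey HSD (U937).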"}, "[6]": {"system": "U-937", "experiment": "Induction of apoptosis in human U937 cells at 10 uM after 24 hrs by fluorescence microscopy", "procedure,_shortened": "as §2"}, "[7]": {"system": "U-937", "experiment": "Induction of apoptosis in human U937 cells after 24 hrs by fluorescence microscopy", "procedure,_shortened": "as §2"}, "[8]": {"system": "MOLT-3", "experiment": "Induction of apoptosis in human MOLT3 cells after 24 hrs by fluorescence microscopy", "procedure,_shortened": "as §2"}},
  "note": "Calls of active or inactive are those of the source. The calls are words filed in the database; no cut-off is given here.",
  "data": [
    {"smiles": "C=C(CO[C@@H]1O[C@H](COC(C)=O)[C@@H](OC(C)=O)[C@H](OC(C)=O)[C@H]1OC(C)=O)[S+]([O-])c1cccc([S+]([O-])C(=C)CO[C@@H]2O[C@H](COC(C)=O)[C@@H](OC(C)=O)[C@H](OC(C)=O)[C@H]2OC(C)=O)c1", "note": "(stereo partly drawn)", "values": [
      {"measurement": "Activity", "setting": "[1]", "result": "Active"},
      {"measurement": "Activity", "setting": "[2]", "result": "Active"},
      {"measurement": "Activity", "setting": "[3]", "result": "Active"},
      {"measurement": "Activity", "setting": "[4]", "result": "Active"},
      {"measurement": "Activity", "setting": "[5]", "result": "inactive"},
      {"measurement": "Activity", "setting": "[6]", "result": "inactive"},
      {"measurement": "Activity", "setting": "[7]", "result": "Dose-dependent effect"},
      {"measurement": "Activity", "setting": "[8]", "result": "Dose-dependent effect"}
    ]}
  ]
}
